FLuc stim CS: affects firefly luciferase, flagging false hits in luciferase stimulation screens | P08659 | ATPlite luciferase biochemical, luminescence, 10 min; 0 = ATP-free wells, 1 = DMSO control | activation factor at 10 µM | 200,000 tested, under 10 active | AID 1027;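 active = luciferase activation factor, scaled between plate controls, of at least 2 with compound at 10 µM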
Target sequence (P08659 whole entry, looked up): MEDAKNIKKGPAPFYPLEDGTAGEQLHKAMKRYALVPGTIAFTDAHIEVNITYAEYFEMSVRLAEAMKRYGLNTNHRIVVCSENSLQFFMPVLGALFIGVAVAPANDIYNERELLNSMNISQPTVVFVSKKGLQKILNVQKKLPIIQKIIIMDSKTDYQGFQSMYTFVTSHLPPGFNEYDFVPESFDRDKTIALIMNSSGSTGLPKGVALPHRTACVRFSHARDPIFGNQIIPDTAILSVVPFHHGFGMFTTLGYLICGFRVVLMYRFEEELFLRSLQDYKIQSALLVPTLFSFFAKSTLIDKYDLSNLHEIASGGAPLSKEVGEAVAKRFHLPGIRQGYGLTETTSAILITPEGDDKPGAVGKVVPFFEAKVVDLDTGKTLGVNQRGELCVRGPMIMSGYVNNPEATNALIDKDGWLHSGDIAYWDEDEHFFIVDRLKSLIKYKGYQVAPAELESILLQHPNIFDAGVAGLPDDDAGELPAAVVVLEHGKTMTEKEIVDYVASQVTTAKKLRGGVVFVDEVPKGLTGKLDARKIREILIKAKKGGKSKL
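Material: Luciferase/luciferin reagent mix | Doses: Test compounds dosed from 2 mM stocks in 100% DMSO | Timing: 10 min incubation after luciferase reagent addition, room temperature | Measured by: Luminescence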
FLuc inh counter: counter-screen for luciferase assay inhibitors: firefly luciferase inhibition; inhibition, % at 10 µM; ATPLite firefly luciferase biochemical luminescence, 10 min; P08659; AID 1006; 1.5% of 200,000 active;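 active = inhibition above about 50% when tested at 10 µM, limit read from the data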
NF-kB neuron act: compounds increasing NF-kB expression in human neuronal cells; AID 1239; 1.6% of 190,000 active; NF-kB reporter expression; active compounds read high; fold change at 12.5 µM; in the data active = fold change above about 3.3
APP 5'UTR act: activates APP 5'UTR luciferase reporter; SH-SY5Y APP 5'UTR luciferase reporter, luminescence; zero percent = DMSO vehicle wells; activation, % at 2 µM; 1% of 190,000 active;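 active = activation above a set limit, based on mean plus 3 SD of controls, cut at about 140% in these data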
STAT1 activator: increases IFN-gamma driven STAT1 reporter signal; NIH 3T3 STAT1-luciferase reporter, luminescence; 100% = IFN-gamma alone, no compound; activation (% of control), % at 5.5 µM; 2.6% of 200,000 active;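 active = activation above the screen-wide mean activation plus 3 SD, cut at about 130% in these data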
STAT1 activ conf: confirmation of STAT1 signaling activators. shares compounds with STAT1 activator. 97% of 1,200 active. activation (% of control), % at 5.7 µM. NIH 3T3 STAT1-luciferase reporter, IFN-gamma potentiation, luminescence; 100% = IFN-gamma EC80 alone, no compound;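 active = activation above a set limit carried over from the earlier primary STAT1 screen, cut at about 140% in these data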
NFkB act STAT1ct: activates NF-kappaB, counter-screen to STAT1 activators | shares compounds with STAT1 activator | HEK293T NF-kB luciferase reporter, TNF-alpha stimulated, luminescence; 100% = TNF-alpha with vehicle only | activation (% of control), % at 5.7 µM | 43% of 1,200 active;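 active = activation above the mean of solvent-only control wells plus 3 SD, set per campaign, cut at about 130% in these data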;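 also: TNF-alpha given at a submaximal dose yielding about 80% of full reporter signal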
STAT3 act STAT1c: activates human STAT3, counter-screen to STAT1 activators; activation (% of control), % at 5.7 µM; AID 1316; shares compounds with STAT1 activator; U3A cells STAT3-luciferase reporter, IL-6, luminescence; cells lack STAT1; 100 = IL-6 alone, no compound effect; 46% of 1,200 active;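 active = activation above the solvent-only control well mean plus 3 SD, set per plate batch, cut at about 110% in these data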;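 also: higher means more STAT3 reporter activation so hits are non-selective activators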
A number is an active result; n = inactive; x = no result shown. A selection: hits, their analogues and other compounds. The true share with any hit is near 4.3%.

SMILES	FLuc stim CS	FLuc inh counter	NF-kB neuron act	APP 5'UTR act	STAT1 activator	STAT1 activ conf	NFkB act STAT1ct	STAT3 act STAT1c
COc1ccc(C(=O)NC(=S)N2CCNC(=O)C2)cc1Br	n	n	n	n	n	x	x	x
COc1ccc(-c2csc(N3CCOCC3)n2)cc1OC	n	n	n	n	n	x	x	x
CCCCCCCCCCOC(=O)c1csc2nnsc12	n	n	n	n	n	x	x	x
Cc1ccc(NC(=O)c2c(C)nc3ccccn23)cc1C	n	67	3.8	168	154	191	139	n
O=C(Cc1ccccc1F)Nc1ccc(SC(F)F)cc1	n	n	5.3	153	162	169	n	127
Cc1ccc2nc(-c3ccc(NC(=O)c4ccco4)cc3)[nH]c2c1	n	n	n	n	160.4	187.1	136.2	n
Cc1ccc2oc(-c3ccc(NC(=O)CC(C)C)cc3)nc2c1	n	n	n	n	153.6	212.5	n	n
C=CCc1cccc(C=Nc2cc(Br)ccc2O)c1O	n	n	n	n	n	x	x	x
Cc1sc(NC(=O)c2ccco2)nc1-c1ccccc1	n	n	6.9	170	202	237	135	112
COC(=O)c1nn(-c2ccccc2)c(Sc2ccc(Cl)cc2)c1/C=N/O	n	n	n	n	n	x	x	x
Cc1ccc(/C(N)=N/OC(=O)c2cccs2)cc1	n	74	n	x	164	188	142	116
Cc1cc(-c2ccc(F)cc2)nc2cc(C(N)=O)nn12	n	n	n	n	n	x	x	x
COc1ccc(S(=O)(=O)Nc2cc3c(cc2C(C)=O)OCO3)cc1	n	n	n	n	n	x	x	x
CCCOC(=O)Nc1ccc(N2CCCCC2)cc1	n	59	5.1	n	154	177	n	n
CCCCCC(=O)Nc1ccc2oc(-c3cncc(Br)c3)nc2c1	n	n	n	n	n	x	x	x
O=C(COC(=O)CCSc1ccc(Cl)cc1)NCc1ccco1	n	n	n	n	n	x	x	x
Cc1ccsc1C(=O)N/N=C/c1ccc2c(c1)OCO2	n	64	6.2	158	161	226	n	n
S=C(c1ccc(-c2ccc(Cl)cc2)o1)N1CCCCC1	n	71	4.9	184	181	222	138	115
COc1ccc(-c2csc(Nc3ccccc3)n2)cc1	n	n	5.43	195.4	180.1	231.8	152.2	n
COc1cccc2cc(-c3cn4ccc(C)cc4n3)c(=O)oc12	x	x	x	n	169	218	134	n
O=C(Nc1ccc2c(c1)CCC2)c1c(F)cccc1Cl	n	n	4.2	n	175	196	140	112
O=C(CCc1ccccc1)Nc1ccc(NC(=O)c2ccco2)cc1	n	n	n	n	n	x	x	x
CC(C)=CC(=O)Nc1nnc(-c2ccccc2)s1	n	n	n	n	162.1	195.8	135.1	n
CC(C)NC(=O)c1cc2c(s1)CCCC2	n	n	n	n	n	x	x	x
COc1ccc(NC(=O)c2csc(Cc3ccccc3)n2)cc1	n	n	n	x	n	x	x	x
SMILES	FLuc stim CS	FLuc inh counter	NF-kB neuron act	APP 5'UTR act	STAT1 activator	STAT1 activ conf	NFkB act STAT1ct	STAT3 act STAT1c
Cc1nc(NC(=O)c2ccc([N+](=O)[O-])cc2Cl)sc1C(=O)N(C)C	n	n	n	n	n	x	x	x
O=C1CC(NNc2ccccc2)C(=O)N1c1ccc(N2CCCCC2)cc1 (stereo unspecified)	n	n	n	n	n	x	x	x
COc1ccc(/C(C)=N/NC(=O)C2CC2)cc1	n	n	n	n	n	x	x	x
CC(C)(C)C1C/C(=C/c2ccccn2)C(=O)/C(=C/c2ccccn2)C1 (stereo unspecified)	n	n	n	n	221	199	n	n
CCC(=O)Nc1nnc(-c2cccs2)s1	n	n	n	n	n	x	x	x
NC(=O)c1ccccc1N/C=C/C(=O)c1ccc(F)cc1	n	90	4.2	136	154	189	n	n
COC(=O)c1cn[nH]c1NC(=S)Nc1ccccc1C	n	n	n	n	151.0	169.5	n	116.9
O=C(Nc1ccc2c(c1)CCC2)c1cccs1	n	n	6.2	n	157	198	136	n
O=C(NCC(c1ccco1)N1CCN(c2ccccc2)CC1)c1ccc2c(c1)OCO2 (stereo unspecified)	n	n	n	n	n	x	x	x
CN(C)c1ccc(/C=N/NC(=O)c2ccco2)cc1	n	84	5.6	n	160	174	n	n
Cc1ccccc1-c1nnc(Cc2ccccc2)o1	n	n	n	n	153.6	175.4	135.3	n
CCOc1ccc(/C=N/Nc2ccccn2)cc1OC	n	58	n	n	155	154	n	n
C(=C\c1nc(-c2ccccc2)no1)/c1ccccc1	n	n	8.6	135	154	207	n	n
COC(=O)c1sc2nc(C)nc(SCC(=O)N3CCC(C(=O)O)CC3)c2c1C	n	n	n	n	n	x	x	x
Cc1ccc(C(=O)Oc2oc(-c3ccco3)nc2C=Nc2ccc(Cl)cc2)cc1	n	n	7.65	143.2	166.1	199.6	139.7	n
O=c1oc(Nc2cccc(Cl)c2)nc2ccccc12	n	n	n	n	157	177	n	157
CC1=NN(C(=O)c2ccc(C)o2)C(O)(c2ccccc2)C1 (stereo unspecified)	n	n	n	n	158.7	n	n	n
CC1CN(C(=O)c2c(Br)cnn2C)CC(C)O1 (stereo unspecified)	n	n	n	n	n	x	x	x
COC(=O)c1sc(NC(=O)c2ccco2)nc1C	n	n	n	n	n	x	x	x
CCOC(=O)c1sc(N/N=C/c2ccccc2)nc1C	n	n	n	n	152	183	134	n
Cc1cc(C)n(-c2nnc(NC34CC5CC(CC(C5)C3)C4)nn2)n1	n	66	n	n	162	182	145	159
O=C(Nc1ccc(SC(F)F)cc1)c1ccccc1F	n	n	n	n	161	182	142	n
Cc1oc(C2CC2)cc1C(=O)O	n	n	n	n	n	x	x	x
c1cncc(-c2nc3cc4ccccc4cc3[nH]2)c1	n	81.7	n	154.3	155.9	226.0	n	n
Cc1ccc(OCC(=O)c2c[nH]c3ccccc23)c([N+](=O)[O-])n1	n	n	n	n	n	x	x	x
CC(C)NC(=O)NC(=O)COc1ccc(Br)cc1Br	n	n	5.12	203.4	178.6	234.9	n	n
CC(=O)c1cccc(N/C=C\C(=O)c2ccc(C)cc2)c1	n	91	6.7	155	180	211	n	n
